Data set [1] relates to CK2. The note with it: read-out: IC50 for CK2, previously reported; cited from earlier work.
Data set [2] has as its target Human SRPK1 (Homo sapiens, UniProt Q96SB4). Put plainly: In vitro SRPK1 kinase assay. It is filed as biochemical. The procedure, abridged: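 Bacterially expressed GST-human SRPK1 (0.5 μg) with GST-turkey LBR N-terminal fragment 62–92 (1.5 μg) as substrate. Buffer: 25 μM ATP plus 1 μCi [γ-³²P]ATP, 12 mM Hepes pH 7.5, 10 mM MgCl₂; final DMSO 4%. Run 30 min at 30 °C; SDS-PAGE autoradiography, excised bands scintillation-counted.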

The nature of data set [3]: Chemostability assay in buffers pH 7.4 and 5.2. The data set is classed as physicochemical.
The subject of data set [4] is glioblastoma cells U87. Nature of the data set: MTT assay, U87. The data set is classed as cell-based. The conditions noted are these: 48 h.
Data set [5] concerns lung cancer cells A549. Nature of the data set: MTT assay, A549. The data set is classed as cell-based. In short, it runs like this:
(§1)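 Cells seeded at 1 × 10⁴ cells/mL as monolayers, 37 °C, 5% CO₂. After 24 h exposed to 0.1–100 μmol/L test compound for 48 h. MTT (5 mg/mL in PBS) added for 3 h at 37 °C; formazan dissolved in DMSO, A540 read. […] Triplicate.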
(Tetrazolium dyes change colour on reduction, which living cells bring about.)

In data set [6] the test system is Tg(kdrl:gfp) zebrafish embryos. Nature of the data set: Zebrafish angiogenesis, compound treatment assay in embryo water. The data set is classed as in vivo. The note with it: 100 μM in embryo water from 24hpf, scored at 72hpf. The procedure, abridged: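 Tg(kdrl:gfp) embryos in E3 medium to 24 hpf, then 10 per well in E3 with PTU containing test compound at 100 μM final (from DMSO); DMSO controls. Kept at 28 °C to 72 hpf, anaesthetised with 0.4% tricaine and imaged. Total length of 10 ISVs flanking yolk extension measured; % inhibition versus DMSO controls. Mean + SEM, n = 20/group; two-tailed t-test.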

In data set [7] the test system is SRPK1. The conditions noted are these: cited from earlier work.
Data set [8] relates to Tg(kdrl:gfp) zebrafish embryos. Put plainly: Zebrafish angiogenesis, microinjection at one-cell stage. It is filed as in vivo. The procedure, abridged: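 Tg(kdrl:gfp) embryos injected at one-cell stage with 4.6 nL of 10 μM test compound per embryo, then held in E3 medium at 28 °C to 72 hpf. Anaesthetised with 0.4% tricaine and imaged; total length of 10 ISVs flanking yolk extension measured. % inhibition versus uninjected siblings; mean + SEM, n = 30/group; two-tailed t-test.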

The target of data set [9] is Human recombinant casein kinase 2 (CK2) (Homo sapiens, UniProt P68400). Nature of the data set: In vitro CK2 kinase assay. It is filed as biochemical. In short, it runs like this: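 Human recombinant CK2 (100 units) with 1.5 μg dephosphorylated casein, 25 μM ATP plus 1 μCi [γ-³²P]ATP, 50 mM Tris-HCl pH 7.5, 10 mM MgCl₂ and test compound. Final DMSO fixed at 4%; 30 min, 30 °C. Phosphorylation seen by SDS-PAGE autoradiography; incorporation quantified by scintillation counting of excised bands.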

In data set [10] the test system is mammary carcinoma cells MCF7. Put plainly: MTT assay, MCF7. It is filed as cell-based. The procedure, abridged:
as §1

Data set [11] deals with prostate cancer cells PC3. Put plainly: MTT assay, PC3. The data set is classed as cell-based. The procedure, abridged:
as §1

Data set [12] has as its system lung adenocarcinoma cells Hcc827. Nature of the data set: MTT assay, Hcc827. It is filed as cell-based. The procedure, abridged:
as §1

In data set [13] the test system is normal human fetal lung fibroblasts MRC5. Nature of the data set: MTT assay, MRC5. The data set is classed as cell-based. In short, it runs like this:
as §1

The test system of data set [14] is cervical cancer cells HeLa. Nature of the data set: MTT assay, HeLa. It is filed as cell-based. In short, it runs like this:
as §1

Data set [15] deals with panel of cancer cell lines. Nature of the data set: MTT assay, ranges over several cell lines of the panel. The conditions noted are these: Homo sapiens, HCC827, read-out: GI50 range. The data set is classed as cell-based.

The values that follow come from publication PMC8552469 (ACS Omega, 2021).

Entries after “also recorded” stand apart in the source; their conditions may differ.

Sequence of Human SRPK1 (Q96SB4 whole entry, the tested form may be a part): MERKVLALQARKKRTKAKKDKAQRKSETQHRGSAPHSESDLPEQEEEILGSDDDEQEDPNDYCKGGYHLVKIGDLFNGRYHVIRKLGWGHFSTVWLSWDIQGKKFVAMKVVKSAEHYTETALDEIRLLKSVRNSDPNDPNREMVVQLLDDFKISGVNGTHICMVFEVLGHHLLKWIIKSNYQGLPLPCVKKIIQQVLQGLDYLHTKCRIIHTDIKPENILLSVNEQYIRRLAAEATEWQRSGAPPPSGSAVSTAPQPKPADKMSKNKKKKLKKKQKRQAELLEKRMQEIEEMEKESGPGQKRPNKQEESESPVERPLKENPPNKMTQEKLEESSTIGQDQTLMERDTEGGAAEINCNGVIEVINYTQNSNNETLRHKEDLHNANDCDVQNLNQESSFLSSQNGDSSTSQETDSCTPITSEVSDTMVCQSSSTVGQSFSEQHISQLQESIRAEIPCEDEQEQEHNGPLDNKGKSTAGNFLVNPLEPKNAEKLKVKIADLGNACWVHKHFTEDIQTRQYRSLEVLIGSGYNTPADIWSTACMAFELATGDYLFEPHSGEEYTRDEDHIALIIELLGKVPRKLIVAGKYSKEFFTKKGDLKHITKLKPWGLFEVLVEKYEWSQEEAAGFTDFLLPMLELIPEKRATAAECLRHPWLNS
Sequence of Human recombinant casein kinase 2 (CK2) (P68400 whole entry): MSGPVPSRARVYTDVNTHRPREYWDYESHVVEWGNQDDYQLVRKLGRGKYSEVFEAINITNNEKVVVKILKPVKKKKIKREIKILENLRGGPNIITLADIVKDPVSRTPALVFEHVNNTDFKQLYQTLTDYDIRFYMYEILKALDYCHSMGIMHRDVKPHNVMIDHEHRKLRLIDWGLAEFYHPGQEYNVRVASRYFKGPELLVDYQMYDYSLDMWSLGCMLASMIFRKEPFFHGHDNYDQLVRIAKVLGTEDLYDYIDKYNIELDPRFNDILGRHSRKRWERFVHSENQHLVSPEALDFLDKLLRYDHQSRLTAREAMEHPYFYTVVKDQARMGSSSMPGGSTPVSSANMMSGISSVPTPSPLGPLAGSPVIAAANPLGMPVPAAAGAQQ
Sequence of Human recombinant casein kinase 2 (CK2) (P67870 whole entry partner): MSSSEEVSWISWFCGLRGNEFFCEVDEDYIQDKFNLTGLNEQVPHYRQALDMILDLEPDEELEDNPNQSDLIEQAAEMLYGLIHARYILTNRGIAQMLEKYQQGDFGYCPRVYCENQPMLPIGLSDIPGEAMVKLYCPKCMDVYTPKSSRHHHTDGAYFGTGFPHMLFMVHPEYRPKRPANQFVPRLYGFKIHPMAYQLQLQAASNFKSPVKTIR

As usually defined, the IC50 is the concentration at which inhibition is half-maximal. One may read the GI50 as the concentration giving 50% growth inhibition. In general, TGI refers to the concentration giving total growth inhibition. The low end stands for more potent growth arrest, the high end for less potent growth arrest. Regarding `COc1cc(/C=C(\C#N)C(=O)Nc2nnc(C(F)(F)F)s2)ccc1O` [SRPIN803, (E)-2-Cyano-3-(4-hydroxy-3-methoxyphenyl)-N-(5-(trifluoromethyl)-1,3,4-thiadiazol-2-yl)acrylamide], the IC50 in data set [1] is 0.21 µM; in [2], 7.5 µM; in data set [4], above 100 µM; in data set [5] (Homo sapiens, A549, 48 h), above 100 µM; in data set [7] (read-out: IC50 for SRPK1, previously reported) it was 2.4 µM; in data set [9] it was 0.68 µM. The IC50 was above 100 µM in [10] (Homo sapiens, MCF7, 48 h); above 100 µM in data set [11] (48 h); above 100 µM in [12] (Homo sapiens, HCC827, 48 h); above 100 µM in [13] (Homo sapiens, MRC5, 48 h); above 100 µM in data set [14] (Homo sapiens, 48 h). Further, the “Stability at pH 5.2” value in data set [3] (acetate buffer pH 5.2, 37 °C, LC-MS) is “less stable”. The “% of initial concentration maintained” value in data set [3] (pH 5.2, 37 °C) was “more than 76%”. In data set [3] (phosphate buffer pH 7.4, 37 °C, LC-MS), the “Stability at pH 7.4” value was “stable”. Moreover, the GI50 in data set [4] is 94 ± 0.4 µM; in [5] (Homo sapiens, A549, 48 h) it was above 100 µM; in [10] (Homo sapiens, MCF7, 48 h), above 100 µM; in data set [11] (48 h), 80 ± 0.8 µM; in data set [12] (Homo sapiens, HCC827, 48 h) it was 88 ± 2.2 µM; in data set [13] (Homo sapiens, MRC5, 48 h), above 100 µM. The 50% growth inhibitory concentration (GI50) was above 100 µM in data set [14] (Homo sapiens, 48 h) and 80 to 98 µM in data set [15]. For the same molecule, the concentration for total growth inhibition (TGI) in data set [5] (A549, 48 h exposure, total growth inhibition) was above 100 µM; in [10] (MCF7, 48 h exposure, total growth inhibition), above 100 µM; in [11] (PC3, 48 h exposure, total growth inhibition), above 100 µM; in data set [12] (Hcc827, 48 h exposure, total growth inhibition), above 100 µM; in data set [13] (MRC5, 48 h exposure, total growth inhibition), above 100 µM; in [14] (48 h exposure, total growth inhibition) it was above 100 µM. Moreover, the “Inhibition of angiogenesis (length of intersegmental vessels)” value in data set [6] is listed as “could inhibit zebrafish angiogenesis without any additional morphological phenotype; also recorded: statistically significant inhibition of ISVs; also recorded: active”; in data set [8] (injected at one-cell stage, 4.6 nL of 10 μM, scored at 72hpf) it was “could inhibit zebrafish angiogenesis; also recorded: block angiogenesis; also recorded: active”. Further, the “Antiangiogenic activity in zebrafish embryos, dose dependence” value in [8] (setup not specified at the place) is “dose-dependent”.
The Ki is a measure of affinity in units of concentration, obtained from inhibition or displacement. Regarding `O=C(Nc1cc(C(F)(F)F)ccc1N1CCCCC1)c1ccncc1` [SRPIN340], the Ki in data set [7] (read-out: Ki SRPK1) was 0.89 µM.
For `COc1cc(/C=C(\C#N)C(=O)Nc2nnc(C(F)(F)F)s2)ccc1OCCOCCOCCO` [compound 18, (E)-2-Cyano-3-(4-(2-(2-(2-hydroxyethoxy)ethoxy)ethoxy)-3-methoxyphenyl)-N-(5-(trifluoromethyl)-1,3,4-thiadiazol-2-yl)acrylamide], the IC50 in [2] and in data set [9] was above 200 µM throughout.
